The record followed here is ChEMBL document CHEMBL3856268 (J Med Chem, 2016).

The source made the active and inactive calls. No cut-off for these calls is given here.

Data set [1] addresses T1, NAD-dependent protein deacetylase sirtuin-1 (Homo sapiens) (UniProt Q96EB6).
T1 sequence (whole entry): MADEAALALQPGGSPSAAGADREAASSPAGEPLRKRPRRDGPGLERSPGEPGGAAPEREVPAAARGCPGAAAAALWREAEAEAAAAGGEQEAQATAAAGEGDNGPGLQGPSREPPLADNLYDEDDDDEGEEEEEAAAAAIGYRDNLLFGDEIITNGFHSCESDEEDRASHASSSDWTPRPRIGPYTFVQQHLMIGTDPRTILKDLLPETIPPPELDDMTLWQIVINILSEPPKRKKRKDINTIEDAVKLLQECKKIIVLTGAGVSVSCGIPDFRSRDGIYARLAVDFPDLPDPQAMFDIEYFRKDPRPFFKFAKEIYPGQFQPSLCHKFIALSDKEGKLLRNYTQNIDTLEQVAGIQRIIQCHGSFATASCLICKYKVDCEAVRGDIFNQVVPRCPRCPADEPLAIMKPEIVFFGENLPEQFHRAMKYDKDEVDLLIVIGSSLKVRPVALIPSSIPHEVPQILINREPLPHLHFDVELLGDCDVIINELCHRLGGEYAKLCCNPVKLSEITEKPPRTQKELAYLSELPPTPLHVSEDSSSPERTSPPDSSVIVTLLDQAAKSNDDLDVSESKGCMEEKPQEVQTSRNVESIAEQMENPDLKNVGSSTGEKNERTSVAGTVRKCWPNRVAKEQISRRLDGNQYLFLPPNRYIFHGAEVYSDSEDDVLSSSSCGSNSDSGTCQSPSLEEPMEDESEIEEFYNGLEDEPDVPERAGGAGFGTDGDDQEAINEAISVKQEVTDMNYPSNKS
The following applies: 1 uM.

For data set [2], the target named is T1, NAD-dependent protein deacetylase sirtuin-1 (Homo sapiens). The conditions noted are these: 1 uM. The source holds these as a separate data set.
Data set [3] shares this target. The following applies: 1 uM. This is another data set of the same source.
For data set [4] the target is unchanged. The data set is described as follows: Inhibition of 50 nM N-terminal His6-tagged recombinant human SIRT1 expressed in Escherichia coli at 100 uM using RHKK(Ac)W-NH2 as substrate after 30 mins by UV detection-based HPLC method. The gist of the method: (§1)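 SIRT1 (Sigma stock ~6 μM, 10% glycerol, no BSA) freshly diluted in 50 mM Tris-HCl/Tris pH 8.0. Mixture: 200 μM NAD+, 100 μM RHKK(Ac)W-NH2, 1% DMSO, optional additive (Triton X-100 0.01% v:v; BSA 1 mg/mL). Reaction started by enzyme without preincubation, run at 37 °C with conversion kept at 1–10% (30 min at 50 nM, 1 h at 25 nM, 5–10 min at 250 nM). Read-out: C18 HPLC, UV 220 nm, percent conversion from peak areas.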

Data set [5] has the same target. Nature of the data set: Activation of 50 nM N-terminal His6-tagged recombinant human SIRT1 expressed in Escherichia coli at 100 uM using RHKK(Ac)W-NH2 as substrate after 30 mins in presence of 0.01% TX-100 by UV detection-based HPLC method relative to control. The method in brief: as §1
Data set [6] shares this target. The data set is described as follows: Activation of 25 nM N-terminal His6-tagged recombinant human SIRT1 expressed in Escherichia coli at 100 uM using RHKK(Ac)W-NH2 as substrate after 1 hr in presence of 0.01% TX-100 by UV detection-based HPLC method relative to control. The gist of the method: as §1
Data set [7] in a line: Drug aggregation in deuterated phosphate buffer assessed as diffusion coefficient at 100 uM in presence of 0.001% TX-100 by DOSY NMR method. Format: physicochemical. The method in brief:
(§2)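 DOSY at 600 MHz in deuterated phosphate buffer (50 mM, pH 8.0), using stimulated echo with bipolar gradient pulses and spoil gradients. 32 F1 increments of 32 scans, relaxation delay 1 s, acquisition 0.68 s, Δ 50 ms, δ 2.2 ms, 8192 points, 6009 Hz width. Diffusion coefficients taken from residual resonances of the compound.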

In data set [8] the target is T1, NAD-dependent protein deacetylase sirtuin-1 (Homo sapiens). Nature of the data set: Activation of 25 nM N-terminal His6-tagged recombinant human SIRT1 expressed in Escherichia coli at 100 uM using RHKK(Ac)W-NH2 as substrate after 1 hr in presence of 0.01% Tween 20 by UV detection-based HPLC method. The gist of the method: (§3)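 Same SIRT1 HPLC deacetylation assay: 50 mM Tris-HCl/Tris pH 8.0, 200 μM NAD+, 100 μM RHKK(Ac)W-NH2, 1% DMSO. Started by enzyme addition, 37 °C. Deacetylated product separated by C18 HPLC, detected at 220 nm, and conversion computed from peak areas.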

Data set [9] is described as follows: Drug aggregation in deuterated phosphate buffer assessed as diffusion coefficient at 100 uM by DOSY NMR method. Format: physicochemical. The method in brief:
as §2

A short description of data set [10]: Drug aggregation in deuterated phosphate buffer assessed as diffusion coefficient at 1 mM by DOSY NMR method. Format: physicochemical. The conditions noted are these: 1000 µM. The method in brief:
as §2

Data set [11] addresses T1, NAD-dependent protein deacetylase sirtuin-1 (Homo sapiens). Nature of the data set: Binding affinity to 25 to 100 nM N-terminal His6-tagged recombinant human SIRT1 expressed in Escherichia coli at 100 uM by 1H NMR method.
Data set [12] has the same target. Nature of the data set: Activation of 25 nM N-terminal His6-tagged recombinant human SIRT1 expressed in Escherichia coli at 100 uM using RHKK(Ac)W-NH2 as substrate after 1 hr in presence of 0.01% TX-100 by UV detection-based HPLC method.
The target is the same in data set [13]. The data set is described as follows: Inhibition of 25 nM N-terminal His6-tagged recombinant human SIRT1 expressed in Escherichia coli at 100 uM using RHKK(Ac)W-NH2 as substrate after 1 hr by UV detection-based HPLC method relative to control. The method in brief:
as §1

For data set [14] the target is unchanged. Nature of the data set: Activation of 50 nM N-terminal His6-tagged recombinant human SIRT1 expressed in Escherichia coli at low micromolar concentration using RHKK(Ac)W-NH2 as substrate after 30 mins in presence of 0.01% TX-100 by UV detection-based HPLC method relative to control. The gist of the method: as §1
Data set [15] has the same target. The data set is described as follows: Activation of 8 nM N-terminal His6-tagged recombinant human SIRT1 expressed in Escherichia coli at 100 uM using RHKK(Ac)W-NH2 as substrate in presence of 0.01% TX-100 by UV detection-based HPLC method relative to control. The gist of the method: as §3
Data set [16] is described as follows: Drug aggregation in deuterated phosphate buffer assessed as diffusion coefficient at 100 uM in presence of 0.01% TX-100 by DOSY NMR method. Format: physicochemical. The method in brief: as §2
Data set [17] deals with T1, NAD-dependent protein deacetylase sirtuin-1 (Homo sapiens). The data set is described as follows: Inhibition of 8 nM N-terminal His6-tagged recombinant human SIRT1 expressed in Escherichia coli assessed as remaining activity at 100 uM using RHKK(Ac)W-NH2 as substrate by UV detection-based HPLC method relative to control. The method in brief: as §3
The nature of data set [18]: Drug aggregation in deuterated phosphate buffer assessed as diffusion coefficient at 100 uM in presence of 1.5 uM bovine serum albumin by DOSY NMR method. Format: physicochemical. The gist of the method:
as §2

The target of data set [19] is T2, NAD-dependent protein deacetylase sirtuin-2 (Homo sapiens, UniProt Q8IXJ6).
T2 sequence (Q8IXJ6 whole entry): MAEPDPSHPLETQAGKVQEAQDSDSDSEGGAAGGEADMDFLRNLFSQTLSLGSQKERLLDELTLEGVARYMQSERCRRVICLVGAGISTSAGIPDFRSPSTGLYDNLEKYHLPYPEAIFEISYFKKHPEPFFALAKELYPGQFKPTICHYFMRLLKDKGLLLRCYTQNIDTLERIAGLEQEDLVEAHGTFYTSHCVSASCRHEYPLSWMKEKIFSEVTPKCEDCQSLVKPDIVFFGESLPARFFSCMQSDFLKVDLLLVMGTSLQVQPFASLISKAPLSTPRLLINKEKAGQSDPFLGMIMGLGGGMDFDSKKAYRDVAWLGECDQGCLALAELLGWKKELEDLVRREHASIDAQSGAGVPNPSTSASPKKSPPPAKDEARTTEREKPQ
The data set is described as follows: Inhibition of human recombinant GST-fused SIRT2 expressed in Escherichia coli DH5-alpha using [3H]acetic acid labeled MPSDKTIGG as substrate after overnight incubation by liquid scintillation counting method.

Data set [20] addresses T3, NAD-dependent protein deacetylase sirtuin-1 (Homo sapiens, UniProt Q96EB6).
T3 sequence (Q96EB6 whole entry): T1 sequence (whole entry)
Nature of the data set: Inhibition of human recombinant GST-fused SIRT1 expressed in Escherichia coli DH5-alpha using [3H]acetic acid labeled MPSDKTIGG as substrate after overnight incubation by liquid scintillation counting method.

With `CC1=CCC(C(=O)/N=C2\CC=C(S(=O)(=O)O)c3cc(S(=O)(=O)O)cc(S(=O)(=O)O)c32)=C/C1=N/C(=O)C1=CC=C/C(=N\C(=O)/N=C2\C=CC=C(C(=O)/N=C3/CC(C(=O)/N=C4\CC=C(S(=O)(=O)O)c5cc(S(=O)(=O)O)cc(S(=O)(=O)O)c54)=CC=C3C)C2)C1`, the inhibition result in data set [1], in data set [2] and in data set [3] was “Active” in each case.

Take `CC(C)=CCC[C@]1(C)[C@@H](CC=C(C)C)C[C@]2(CC=C(C)C)C(=O)C(CC=C(C)C)=C(O)[C@@]1(C(=O)C(C)C)C2=O`: in [4], the inhibition – broadly, the percentage by which the read-out fell short of the control – is “Active”. Moreover, in [5], the result was Active.

Regarding `CC(C)=CCC[C@]1(C)[C@@H](CC=C(C)C)C[C@@]2(CC=C(C)C)C(=O)[C@]1(C(=O)C(C)C)C(=O)C(CC=C(C)C)=C2OCC(=O)O`, the outcome in data set [6] and in [5] was Active. Further, the inhibition result in [4] was “Active”.

For the molecule `CC(C)=CCC[C@]1(C)[C@@H](CC=C(C)C)C[C@]2(CC=C(C)C)C(=O)[C@@]1(CC=C(C)C)C(=O)C(C(=O)c1ccc(O)c(O)c1)=C2O` [GUTTIFERONE A], the D was determined as 2.298 ×10⁻¹⁰ m2/s in [7]; 2.706 ×10⁻¹⁰ m2/s in data set [9]; 2.246 ×10⁻¹⁰ m2/s in data set [10]; 1.808 ×10⁻¹⁰ m2/s in data set [16]; 1.61 ×10⁻¹⁰ m2/s in [18]. Besides, the fold change (FC) in data set [6] and in [5] was 2 throughout. The result in [8], in data set [11], in data set [12] and in data set [14] was Active. In addition, the inhibition result in data set [4] was “Active”. Besides, the inhibition in [13] turned out to be 90%. Further, the figures for the Activity in [15] and in data set [17] were 158% and 1%, respectively.

On to `CC(C)=CCC/C(C)=C/C[C@@H]1C[C@]2(CC=C(C)C)C(=O)[C@@](CC=C(C)C)(C(=O)C(C(=O)c3ccc(O)c(O)c3)=C2O)[C@@]1(C)CCC=C(C)C` [OBLONGIFOLIN C], for which the IC50 – broadly, the concentration that inhibits the measured activity by half – in [19] amounted to 22 µM; in data set [20], 9 µM.
